In the library only some 3.5% were active in any assay of this set; here they are far more common.
RGS4 pot = RGS4 potentiators or activators, primary screen, cell-based, HEK293 M3R inducible RGS4, calcium flux; carbachol calcium flux Fluo4; stronger effect = lower value; B-score at 10 µM; actives 0.92% (n = 310,000);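 active = B-score of the integrated calcium signal more than 4 SD below the library mean, with starting fluorescence not abnormally high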;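 note: negative B-score means reduced calcium response which marks RGS4 activation or potentiation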
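test system = M3R-expressing HEK293 line, RGS4 induced by doxycycline | probe or stimulus = carbachol at ECmax as muscarinic agonist stimulus | timing = dye loading 30 min 37 °C, buffer rest 30 min RT | signal = calcium dye Fluo4 fluorescence | evaluation = B score from integrated fluorescence ratio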
RGS4 block = RGS4 inhibitors, primary screen, cell-based, HEK293 M3R inducible RGS4, calcium flux; AID 463165, 2010; B-score at 10 µM; Regulator of G-protein signaling 4 (Homo sapiens), P49798; Fluo-4 calcium flux; stronger effect = higher value; triggered by carbachol at its EC20; actives 0.45% (n = 310,000);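 active = B-score, a plate-corrected calcium signal, over three deviations above library mean, with baseline fluorescence within five deviations of library mean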;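 note: RGS4 expression induced by doxycycline in cells with stable M3 receptor; B-score is computed from the integrated fluorescence ratio over baseline after carbachol; higher B-score means a larger calcium signal and so more RGS4 inhibition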
Target sequence (P49798 whole entry, looked up): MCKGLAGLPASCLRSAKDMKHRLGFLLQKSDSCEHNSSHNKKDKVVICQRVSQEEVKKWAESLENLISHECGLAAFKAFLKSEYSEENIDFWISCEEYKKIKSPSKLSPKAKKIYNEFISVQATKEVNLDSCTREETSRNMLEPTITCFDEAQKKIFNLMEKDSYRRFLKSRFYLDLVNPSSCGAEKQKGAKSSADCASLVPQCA
MrgX1 ag = agonists of human MrgX1 receptor, primary screen, HEK293 cells, Fluo-4 calcium flux; Mas-related G-protein coupled receptor member X1 (Homo sapiens), Q96LB2; Fluo-4 calcium fluorescence, agonist mode; stronger effect = higher value; B-score at 10 µM; actives 0.44% (n = 310,000); AID 588627, 2011;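 active = calcium response B-score plate-corrected fluorescence ratio at least 3 library SD, with starting fluorescence B-score inside 5 SD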
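Material – MrgX1-expressing HEK293 cells · Input – 15,000 cells seeded per well · Dosing – compound as first of three additions · Times – overnight seeding, then 1 h dark dye loading · Measured by – kinetic Fluo-4 NW fluorescence of intracellular calcium · Read-out – B-scored fluorescence response ratio · Benchmarks – positive and negative control wells on each plate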
MrgX1 antagonist = antagonists of human MrgX1 receptor, primary screen, HEK293 cells, Fluo-4 calcium flux | Mas-related G-protein coupled receptor member X1 (Homo sapiens), Q96LB2 | BAM8-22 antagonism; stronger effect = lower value | B-score at 10 µM | actives 1.3% (n = 310,000);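 active = calcium-response B-score plate-corrected more than 3 library SD below zero, starting fluorescence within 5 deviations, no agonist response on first addition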;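 note: peak minus trough fluorescence over baseline after final BAM8-22 challenge near maximal dose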
MrgX1 PAM = positive allosteric modulators of MrgX1, primary screen, HEK293 cells, Fluo-4 calcium flux | B-score at 10 µM | AID 588675, 2011 | actives 0.63% (n = 310,000) | Mas-related G-protein coupled receptor member X1 (Homo sapiens), Q96LB2 | FDSS; stronger effect = higher value;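 active = plate-corrected calcium response at least 3 library SD above typical, normal starting fluorescence, not activating the receptor alone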;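 note: compound read alongside a low EC10 to EC30 dose of BAM8-22 agonist; peak minus trough fluorescence over baseline measured at the second addition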
Hits are given with their value; – = inactive; · = not tested or not shown.

SMILES	RGS4 pot	RGS4 block	MrgX1 ag	MrgX1 antagonist	MrgX1 PAM
Fc1ccccc1COc1ccc(Br)cc1CNCc1ccncc1	-9.6	–	–	–	–
COCCn1c(SCc2cccc([N+](=O)[O-])c2)nc2ccccc2c1=O	–	–	–	–	–
CCC1CCc2c([nH]c3ccccc3c2=O)O1 (configuration not stated)	–	–	–	–	–
COc1ccc(-c2c[n+]3c(n2-c2ccccc2)SCC3)cc1	-8.5	–	–	–	–
N/C(=N\OC(=O)c1cccnc1)c1ccccc1Cl	–	–	–	–	–
COc1cc([N+](=O)[O-])ccc1NC(=O)CN1CCN(C(=O)c2ccco2)CC1	–	–	–	-4.7	–
CCOc1ccc(/C=C2/C(=O)N(c3ccc(OC)cc3)C(=S)N2CC(=O)OC)cc1OCC	–	–	–	-6.4	–
Cc1cccc(NS(=O)(=O)c2ccc(NC(=O)CN(c3cc([N+](=O)[O-])ccc3C)S(C)(=O)=O)cc2)c1	–	6.57	–	–	–
COc1ccc(-c2nn(-c3ccccc3)cc2/C=C/C(=O)O)cc1[N+](=O)[O-]	–	–	–	–	9.2
Cc1ccc(C2Oc3ccccc3C3=C2C(c2cccs2)n2ncnc2N3)cc1 (configuration not stated)	-7.3	–	–	–	–
COc1cc(Cl)c(NS(=O)(=O)c2cc3[nH]c(=O)c(=O)[nH]c3cc2C)c(OC)c1	–	–	–	–	–
O=C(O)COc1ccc(/C=C/c2nc3ccc([N+](=O)[O-])cc3s2)cc1	–	–	–	-4.8	–
CCCCCCOC1(c2ccccc2)OC(=O)c2ccccc21 (configuration not stated)	-7	–	–	–	–
CCCCCCCCC/C(=N\O)c1ccccn1	-10.5	–	–	–	–
N#C/C(=C/c1ccc2c(c1)OCO2)C(=O)Nc1ccc(O)cc1	–	–	–	–	–
COc1ccccc1CNC(=O)CN(c1ccc(C)cc1)S(=O)(=O)c1c(C)nn(C)c1C	–	–	–	–	–
Cc1ccc(S(=O)(=O)N2[C@@H](c3ccc(Cl)cc3)C(C(=O)O)=CC[C@H]2c2cccc(Cl)c2)cc1	·	·	30	–	–
CC(=O)c1ccc(NC(=O)C2CC(=O)N(C(C)C)C2)cc1 (configuration not stated)	–	–	–	–	–
COc1ccc(-c2cc(=O)oc3cc(OCC(=O)NCC(O)c4ccccc4)ccc23)cc1 (configuration not stated)	–	–	–	–	–
Cn1c(=O)c2c(nc(N3CCCCCC3)n2CC(O)COc2ccccc2)n(C)c1=O (configuration not stated)	–	–	–	–	–
COc1ccccc1C1=NOC(C(=O)N2CCN(C(=O)c3ccco3)CC2)C1 (configuration not stated)	–	–	–	–	–
O=C(/C=C/c1ccco1)OCC1CCCN2CCCCC12 (configuration not stated)	-7	–	–	–	–
CSc1cccc(NC(=S)N(CCC(C)C)C2CCN(C(C)=O)CC2)c1	–	–	–	–	–
CO[C@H]1O[C@H](CBr)[C@@H](OC(=O)c2ccccc2)[C@H](O)[C@H]1O	–	–	–	–	–
COc1ccc2nc(C)cc(Nc3ccc(C)cc3)c2c1	–	–	–	–	–
SMILES	RGS4 pot	RGS4 block	MrgX1 ag	MrgX1 antagonist	MrgX1 PAM
C=CCNC(=O)COC(=O)c1ccc(Sc2nncn2C)c([N+](=O)[O-])c1	–	–	–	-5.2	–
COc1cccc(CN2CC(C(=O)N3CCN(c4ccc(Cl)cc4)CC3)CCC2=O)c1 (configuration not stated)	–	–	–	–	–
CCCCN(CCCC)c1ccc(C(=O)c2ccccc2C(=O)O)c(O)c1	–	–	42	–	–
CCOC(=O)C1CCN(c2c(NCCN(CC)c3ccccc3)c(=O)c2=O)CC1	–	–	–	–	10
Cc1cccc(-c2cc(C(=O)N/N=C/c3cccnc3)c3ccccc3n2)c1	–	–	–	–	–
CCCCCCSc1cc(-c2nc3cc(C)ccn3c2NCCCC)ccc1OC	–	–	–	–	–
CC1(C)CC(=O)C(C(c2ccco2)C2C(=O)CC(C)(C)CC2=O)C(=O)C1	–	–	–	-6.8	–
C/C(=N\NC(=S)NC1CCCCC1)c1ccc(Cl)c(Cl)c1	–	–	–	-4.9	–
Cc1ccc(C(=O)/C=C/NNC(=O)c2ccccc2O)cc1	–	–	–	–	–

From PubChem
